ChEMBL document CHEMBL4038263, “Flavonoids from Erythrina schliebenii” (J Nat Prod, 2017)
Converted amounts (≈) assume the structure as drawn.

What was measured:
[1] = system: Mycobacterium tuberculosis; test: Antimycobacterial activity against Mycobacterium tuberculosis H37Rv; assay type: functional
Procedure, shortened: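 Read-out is the minimum inhibitory concentration (MIC). Crude extracts are expressed in μg mL−1 and isolated constituents in μM. Isonicotinylhydrazine and rifampicin served as reference controls.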

[2] = system: MDA-MB-231; test: Cytotoxicity against human MDA-MB-231 cells; assay type: functional, cell-based

Compound | MIC [1] [µM] | EC50 [2] [µM]
CO[C@H]1/C=C/O[C@@]2(C)Oc3c(C)c(O)c4c(O)c(c(/C=N/N5CCN(C)CC5)c(O)c4c3C2=O)NC(=O)/C(C)=C\C=C\[C@H](C)[C@H](O)[C@@H](C)[C@@H](O)[C@@H](C)[C@H](OC(C)=O)[C@@H]1C [RIFAMPIN] | 0.09 (≈ 0.0741 µg/mL) | –
CC1(C)C=Cc2c(cc3occ(-c4ccc(O)cc4O)c(=O)c3c2O)O1 | 90.9 (≈ 32 µg/mL) | 16.9
C=C(C)/C=C/c1cc(-c2coc3cc(O)cc(O)c3c2=O)cc(O)c1OC | 87.4 (≈ 32 µg/mL) | 13
COc1ccc([C@@H]2CC(=O)c3c(cc(OC)c(O)c3OC)O2)cc1 [HAMILTONE A] | 96.9 (≈ 32 µg/mL) | 201
COc1c(CC=C(C)C)cc([C@@H]2CC(=O)c3c(O)cc(O)cc3O2)cc1CC=C(C)C | 49.5 (≈ 20.9 µg/mL) | 21.6
COc1cc(OC)c([C@@H]2COc3cc4c(c(O)c3C2=O)C=CC(C)(C)O4)cc1OC | 67.6 (≈ 27.9 µg/mL) | 58
NNC(=O)c1ccncc1 [ISONIAZID] | 0.3 (≈ 0.0411 µg/mL) | –
COc1ccc(-c2cc(=O)c3c(OC)c(OC)c(OC)cc3o2)cc1OC [SINENSETIN] | 85.9 (≈ 32 µg/mL) | 269
CC(C)=CCc1cc([C@@H]2CC(=O)c3c(O)cc(O)cc3O2)cc(CC=C(C)C)c1O [ABYSSINONE V] | 78.3 (≈ 32 µg/mL) | –
COc1ccc(/C=C/C(=O)c2c(O)cc(OC)c(OC)c2OC)cc1 | 92.9 (≈ 32 µg/mL) | 291
COc1ccc(-c2cc(=O)c3c(OC)c(OC)c(OC)cc3o2)cc1 | 93.5 (≈ 32 µg/mL) | 292
COc1c(O)cc(-c2coc3cc(O)cc(O)c3c2=O)cc1CC=C(C)C | 86.9 (≈ 32 µg/mL) | 77
COc1cc2c(cc1CC=C(C)C)[C@@H]1Oc3cc(O)ccc3[C@@H]1CO2 | 90.8 (≈ 30.7 µg/mL) | –
COc1ccc([C@@H]2CC(=O)c3c(cc(OC)c(OC)c3OC)O2)cc1 | 92.9 (≈ 32 µg/mL) | 291
COc1cc(OC)c(C2COc3cc(O)cc(O)c3C2=O)cc1OC (stereo not given) | 92.5 (≈ 32 µg/mL) | 275
COc1ccc(-c2coc3cc(O)cc(O)c3c2=O)cc1CC=C(C)C | 36.9 (≈ 13 µg/mL) | 27.9
COc1cc(-c2coc3cc(O)cc(O)c3c2=O)cc(CC=C(C)C)c1OC | 77.2 (≈ 29.5 µg/mL) | 49.4
COc1cc(-c2coc3cc(O)cc(O)c3c2=O)cc(OC)c1OC | 93 (≈ 32 µg/mL) | 29
C=C(C)[C@@H]1CC[C@]2(C)CC[C@]3(C)[C@H](CC[C@@H]4[C@@]5(C)CC[C@H](O)C(C)(C)[C@@H]5CC[C@]43C)[C@@H]12 [LUPEOL] | – | 209
COc1ccc(-c2coc3cc(O)cc(O)c3c2=O)cc1OC | 102 (≈ 32 µg/mL) | 31.8
